The record followed here is ChEMBL document CHEMBL3421559, “Discovery of 5-(2',4'-difluorophenyl)-salicylanilides as new inhibitors of receptor activator of NF-κB ligand (RANKL)-induced osteoclastogenesis” (Eur J Med Chem, 2015).

Calls of active or inactive are those of the source. The rule behind the calls is not given here.

Data set [1] in a line: Cytotoxicity against mouse RAW264.7 cells assessed as cell viability at 5 uM after 24 hrs by MTT assay. It is filed as cell-based. The settings on record: read-out: Activity. The method in brief: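 RAW264.7 cells at 1 × 10^4 per well in DMEM with 10% FBS were exposed to compound for 24 h. After PBS washes, they got 500 µg/mL MTT for 1 h at 37 °C. Formazan was dissolved in DMSO and read at 540 nm. Viability is relative to control, mean ± SD from at least three independent runs.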
(In general: Formazan colour is commonly taken as a measure of viable cells.)

A short description of data set [2]: Retention time of the compound by HPLC analysis. It is filed as physicochemical. Summed up: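 Reversed-phase column (5 µm, 4.6 × 250 mm) at 1.0 mL/min with a 0–20% H2O in MeOH gradient.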
Data set [3] relates to RAW264.7. Kind of data set: Downregulation of RANKL-induced NFATc1 gene expression in mouse RAW264.7 cells at 2.5 and 5 uM treated for 1 hr prior to incubation with RANKL for 24 hrs by RT-PCR analysis. The format is functional, cell-based. The method in brief:
(§1)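 RAW264.7 cells grown a day in DMEM/10% FBS were switched to α-MEM with 100 ng/mL murine RANKL, with or without compound, for 24 h. Trizol RNA (2 µg) was reverse-transcribed with oligo(dT) and amplified with mouse-specific primers. Products were run on 1.5% agarose with EtBr, and band densities normalized to GAPDH.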

The test system of data set [4] is RAW264.7. Kind of data set: Downregulation of RANKL-induced TRAP gene expression in mouse RAW264.7 cells at 2.5 and 5 uM treated for 1 hr prior to incubation with RANKL for 24 hrs by RT-PCR analysis. The format is functional, cell-based. Summed up:
as §1

Data set [5] has as its system RAW264.7. Kind of data set: Downregulation of RANKL-induced cathepsin K gene expression in mouse RAW264.7 cells at 2.5 and 5 uM treated for 1 hr prior to incubation with RANKL for 24 hrs by RT-PCR analysis. It is filed as functional, cell-based. The method in brief:
as §1

Data set [6] relates to RAW264.7. Kind of data set: Downregulation of RANKL-induced c-fos gene expression in mouse RAW264.7 cells at 2.5 and 5 uM treated for 1 hr prior to incubation with RANKL for 24 hrs by RT-PCR analysis. The format is functional, cell-based. Summed up: as §1
The test system of data set [7] is RAW264.7. Briefly: Downregulation of RANKL-induced MMP-9 gene expression in mouse RAW264.7 cells at 2.5 and uM treated for 1 hr prior to incubation with RANKL for 24 hrs by RT-PCR analysis. The format is functional, cell-based. The method in brief:
as §1

Data set [8] relates to RAW264.7. Kind of data set: Downregulation of RANKL-induced DC-STAMP gene expression in mouse RAW264.7 cells at 2.5 and 5 uM treated for 1 hr prior to incubation with RANKL for 24 hrs by RT-PCR analysis. The format is functional, cell-based. The method in brief: as §1
Data set [9] has as its system RAW264.7. Briefly: Inhibition of RANKL-induced NF-kappaB activation in mouse RAW264.7 cells assessed as decrease in nuclear accumulation of NF-kappaB at 5 uM treated for 1 hr prior to incubation with RANKL for 24 hrs by ELISA. It is filed as cell-based. The method in brief:
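After 1 h compound pretreatment and 24 h RANKL (100 ng/mL), nuclear extracts were tested in a p65 DNA-binding ELISA. The plate is coated with NF-κB response element, followed by primary antibody and tagged secondary antibody, with absorbance read at 450 nm.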
A general note: In an ELISA, binding on a coated surface is turned into a signal by an enzyme label.

For data set [10], the system named is RAW264.7. Briefly: Inhibition of RANKL-induced NF-kappaB activation in mouse RAW264.7 cells assessed as decrease in nuclear translocation of NF-kappaB at 5 uM treated for 1 hr prior to incubation with RANKL for 24 hrs by Western blot assay relative to control TBP gene expression. It is filed as cell-based. Summed up: (§2)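 Cells were pretreated with compound for 1 h in α-MEM/10% FBS, then given RANKL (100 ng/mL) for 24 h. Nuclear extracts (18 µg) were separated on 12% SDS-PAGE and blotted to PVDF, blocked with 5% BSA. Blots were probed overnight-style for 12 h at 4 °C with mAbs (1:1000) to NF-κB p65, NFATc1 and TBP, then HRP anti-rabbit (1:10000), with chemiluminescent detection.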

The test system of data set [11] is RAW264.7. Briefly: Downregulation of RANKL-induced NFATc1 nuclear expression in mouse RAW264.7 cells at 5 uM treated for 1 hr prior to incubation with RANKL for 24 hrs by Western blot analysis relative to control TBP gene expression. It is filed as functional. Summed up:
as §2
On the technique in general: Immunoblotting shows a protein as a band on a membrane.

The subject of data set [12] is RAW264.7. Briefly: Inhibition of RANKL-induced bone-resorbing activity in mouse RAW264.7 cells assessed as reduction of resorbing pits formed on dentine slices by mature osteoclasts at 5 uM after 4 days by pit formation assay. It is filed as functional. The settings on record: RAW264.7, Dentine, 96 h. Summed up:
(§3)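 Cells on dentine slices were kept in α-MEM with 10% FBS, 2 mM […] and 100 ng/mL RANKL, with or without compound, and medium was renewed every 2 days. At day 4, cells were removed with 1 M ammonium hydroxide and slices stained with 0.1% toluidine blue. Resorbed area/total area was measured per optical field.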

Data set [13] relates to RAW264.7. Briefly: Inhibition of RANKL-induced bone-resorbing activity in mouse RAW264.7 cells assessed as reduction of resorbing pits formed on dentine slices by mature osteoclasts after 4 days by pit formation assay. The format is functional, cell-based. The method in brief: as §3
Data set [14] relates to RAW264.7. Kind of data set: Inhibition of RANKL-induced osteoclastogenesis in mouse RAW264.7 cells assessed as decrease in TRAP activity after 4 days by TRAP activity assay. The settings on record: RAW264.7, 96 h.
The subject of data set [15] is RAW264.7. Kind of data set: Inhibition of RANKL-induced osteoclastogenesis in mouse RAW264.7 cells. It is filed as functional, cell-based. The method in brief:
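RAW264.7 cells (2 × 10^4 per well) were cultured with 100 ng/mL RANKL in α-MEM/10% FBS, with or without compound. On day 4 they were lysed in 0.1% Triton X-100/50 mM Tris-HCl pH 7.2 on ice. TRAP was assayed with 2 mg/mL 4-nitrophenyl phosphate in 0.09 M citrate for 15 min at 37 °C, stopped with NaOH and read at 405 nm. Values were normalized to BCA protein for IC50.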

In the case of `O=C(Nc1ccccc1C(F)(F)F)c1cc(-c2ccc(F)cc2F)ccc1O`, the viability at 24 h, 5 µM in [1] is 99.4%. This compound gave a Retention_time in data set [2] of 5.44 min.

Turning to `N#Cc1ccc(NC(=O)c2cc(-c3ccc(F)cc3F)ccc2O)cc1`, the viability at 24 h, 5 µM in [1] turned out to be 96.2%. The compound further displayed a Retention_time in data set [2] of 6.84 min.

Take `O=C(Nc1ccc(F)c(F)c1)c1cc(-c2ccc(F)cc2F)ccc1O`: in data set [1], the viability at 24 h, 5 µM turned out to be 78.4%. Moreover, the Retention_time in data set [2] is reported as 7.72 min.

`O=C(Nc1ccc(Cl)cc1F)c1cc(-c2ccc(F)cc2F)ccc1O`: the viability at 24 h, 5 µM in [1] amounted to 77.5%. The same compound displayed a Retention_time in data set [2] of 9.07 min.

Turning to `O=C(Nc1cc(F)ccc1F)c1cc(-c2ccc(F)cc2F)ccc1O`, the viability at 24 h, 5 µM in [1] was determined as 102%. The inhibition result in data set [3], in [4], in data set [5], in [6], in data set [7] and in data set [8] was “Dose-dependent effect” in each case. For the same compound, the inhibition entry in data set [13] is “Dose-dependent effect”. For the same compound, the inhibition result in data set [9] was “Active”. Also, the fold change (FC) in [10] turned out to be 0.76; in data set [11] it was 0.55. Also, in data set [12], the inhibition at 5 µM worked out at 80.5%. Further, the Retention_time in [2] is 7.8 min. In addition, the IC50 in data set [14] came to 3.67 µM.

`O=C(Nc1cccc(C(F)(F)F)c1)c1cc(-c2ccc(F)cc2F)ccc1O`: the viability at 24 h, 5 µM in data set [1] is 96.7%. Further, the Retention_time in data set [2] is given as 7.27 min. Also, the IC50 in data set [14] amounted to 4.57 µM.

For the compound `O=C(Nc1ccc(C(F)(F)F)cc1)c1cc(-c2ccc(F)cc2F)ccc1O`, the viability at 24 h, 5 µM in data set [1] is 85.2%. The compound also showed a Retention_time in [2] of 7.87 min.

Regarding `N#Cc1cccc(NC(=O)c2cc(-c3ccc(F)cc3F)ccc2O)c1`, in data set [1], the viability at 24 h, 5 µM was determined as 72.2%. Moreover, the inhibition result in data set [3], in data set [4], in [5], in [6], in [7] and in data set [8] was “Dose-dependent effect” throughout. For the same compound, in [13], the inhibition result was “Dose-dependent effect”. Besides, the inhibition result in data set [9] is “Active”. For the same compound, the fold change (FC) in [10] amounted to 0.82; in data set [11], 0.52. In addition, the inhibition at 5 µM in data set [12] amounted to 59.3%. Besides, the Retention_time in [2] turned out to be 6.92 min. Also, in data set [14], the IC50 was found to be 2.96 µM.

`C#Cc1cccc(NC(=O)c2cc(-c3ccc(F)cc3F)ccc2O)c1`: the viability at 24 h, 5 µM in data set [1] is 63%. Further, the Retention_time in data set [2] is 6.37 min.

For `COc1cccc(NC(=O)c2cc(-c3ccc(F)cc3F)ccc2O)c1`, the viability at 24 h, 5 µM in data set [1] turned out to be 105%. Besides, the Retention_time in [2] is 5.89 min.

Regarding `COc1ccc(NC(=O)c2cc(-c3ccc(F)cc3F)ccc2O)cc1OC`, the viability at 24 h, 5 µM in [1] came to 98.9%. In [2], this compound returned a Retention_time of 7.61 min.

For the compound `O=C(Nc1ccc(F)cc1F)c1cc(-c2ccc(F)cc2F)ccc1O`, the viability at 24 h, 5 µM in data set [1] amounted to 110%. In addition, the Retention_time in data set [2] is on record as 6.45 min.

Regarding `O=C(Nc1ccc(Cl)cc1F)c1ccccc1O`, the IC50 was 15 µM in data set [15] and more than 10 µM in data set [14].

What is called inhibition is the relative decrease from the control value, in per cent. For orientation: IC50 means the point on the concentration scale where inhibition reaches its midpoint.
